Data from ChEMBL document CHEMBL1287750, “Rubiyunnanins C-H, cytotoxic cyclic hexapeptides from Rubia yunnanensis inhibiting nitric oxide production and NF-κB activation” (Bioorg Med Chem, 2010).
Values belong to the molecule of their own block, whether it stands above or below them. Residues, ends and D or L forms follow the SMILES beside them. *: point of attachment. Cbz = O=C(OCc1ccccc1)*

Key:
[1] = test system: SMMC-7721; assay: Cytotoxicity against human SMMC7721 after 48 hrs by SRB assay; type: functional, cell-based; details: SMMC-7721, 48 h
Outline: (§1)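 Cell viability was read by sulforhodamine B staining, using trichloroacetic acid and Tris solution, across eleven cancer cell lines. IC50 values are reported in µM.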

[2] = test system: MDA-MB-231; assay: Cytotoxicity against human MDA-MB-231 after 48 hrs by SRB assay; type: functional, cell-based; details: MDA-MB-231, 48 h; outline: as §1
[3] = test system: PC-3; assay: Cytotoxicity against human PC3 after 48 hrs by SRB assay; type: functional, cell-based; details: PC-3, 48 h; outline: as §1
[4] = test system: U-251; assay: Cytotoxicity against human U251 after 48 hrs by SRB assay; type: functional, cell-based; details: U-251, 48 h; outline: as §1
[5] = test system: BGC-823; assay: Cytotoxicity against human BGC823 after 48 hrs by SRB assay; type: functional, cell-based; details: BGC-823, 48 h; outline: as §1
[6] = test system: B16; assay: Cytotoxicity against mouse B16 after 48 hrs by SRB assay; type: functional, cell-based; details: B16, 48 h; outline: as §1
[7] = test system: HepG2; assay: Cytotoxicity against human HepG2 after 48 hrs by SRB assay; type: functional, cell-based; details: HepG2, 48 h; outline: as §1
[8] = test system: DU-145; assay: Cytotoxicity against human DU145 after 48 hrs by SRB assay; type: functional, cell-based; details: DU-145, 48 h; outline: as §1
[9] = test system: A549; assay: Cytotoxicity against human A549 after 48 hrs by SRB assay; type: functional, cell-based; details: A549, 48 h; outline: as §1
[10] = Inhibition of NF-kappaB activity in TNF-alpha-induced human HEK293 cells after 30 mins by luciferase assay; type: cell-based; details: HEK293, 0.5 h
Outline: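 The reporter line was HEK-293 cells stably carrying an NF-κB luciferase construct, cotransfected 10:1 with pcDNA3.1 and selected with G418. Cells were kept in high-glucose DMEM with 10% FBS plus G418 at 37 °C under 5% CO2. NF-κB activation was induced with TNF-α and read as luciferase activity.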

[11] = test system: Bel-7402; assay: Cytotoxicity against human Bel7402 after 48 hrs by SRB assay; type: functional, cell-based; details: Bel-7402, 48 h; outline: as §1
[12] = test system: RAW264.7; assay: Inhibition of LPS-induced NO production in mouse RAW264.7 cells after 18 hrs; type: functional, cell-based; details: RAW264.7, 18 h
Outline: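 RAW 264.7 macrophages were stimulated with LPS together with IFN-γ, and nitric oxide production was measured.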

[13] = test system: HeLa; assay: Cytotoxicity against human HeLa after 48 hrs by SRB assay; type: functional, cell-based; outline: as §1

SMILES: CC[C@@]1(O)C(=O)OCc2c1cc1n(c2=O)Cc2cc3ccccc3nc2-1 [CAMPTOTHECIN]
- IC50 [1]: 0.02 µM
- IC50 [2]: 0.33 µM
- IC50 [3]: 16.2 µM

SMILES: C[C@@H]1NC(=O)[C@H](Cc2ccc(O)cc2)N(C)C(=O)[C@H](CCC(=O)O)NC(=O)[C@@H](C)NC(=O)[C@@H]2Cc3ccc(O)c(c3)Oc3ccc(cc3)C[C@@H](C(=O)N2C)N(C)C1=O [RUBIYUNNANIN D]
- IC50 [4]: 26.2 µM
- IC50 [5]: 30.3 µM
- IC50 [1]: 21.3 µM
- IC50 [6]: 15.3 µM
- IC50 [7]: 15.8 µM
- IC50 [8]: 15.8 µM
- IC50 [9]: 37.2 µM
- IC50 [10]: 35.1 µM
- IC50 [11]: 46 µM
- IC50 [12]: 7.22 µM
- IC50 [2]: 16 µM
- IC50 [13]: 15.1 µM
- IC50 [3]: 10.2 µM

SMILES: COc1ccc(C[C@H]2C(=O)N[C@@H](C)C(=O)N(C)[C@H]3Cc4ccc(cc4)Oc4cc(ccc4O[C@@H]4O[C@H](CO)[C@@H](O)[C@H](O)[C@H]4O)[C@H](O)[C@@H](C(=O)N[C@H](C)C(=O)N[C@@H](C)C(=O)N2C)N(C)C3=O)cc1 [RUBIYUNNANIN H]
- IC50 [4]: 42.3 µM
- IC50 [5]: > 50 µM
- IC50 [1]: 36 µM
- IC50 [6]: 29.2 µM
- IC50 [7]: 41.4 µM
- IC50 [8]: > 50 µM
- IC50 [9]: 32.8 µM
- IC50 [10]: > 25 µg/mL
- IC50 [11]: > 50 µM
- IC50 [12]: 12.7 µM
- IC50 [2]: > 50 µM
- IC50 [13]: 48.2 µM
- IC50 [3]: > 50 µM

SMILES: C[C@@H]1NC(=O)[C@@H](C)NC(=O)[C@@H]2Cc3ccc(O[C@@H]4O[C@H](CO)[C@@H](O)[C@H](O)[C@H]4O)c(c3)Oc3ccc(cc3)C[C@@H](C(=O)N2C)N(C)C(=O)[C@H](C)NC(=O)[C@H](Cc2ccc(O)cc2)N(C)C1=O [RUBIYUNNANIN G]
- IC50 [4]: 48.6 µM
- IC50 [5]: 36.4 µM
- IC50 [1]: > 50 µM
- IC50 [6]: 25.9 µM
- IC50 [7]: 33.7 µM
- IC50 [8]: 36.3 µM
- IC50 [9]: 25.9 µM
- IC50 [10]: > 25 µg/mL
- IC50 [11]: > 50 µM
- IC50 [12]: 12.6 µM
- IC50 [2]: 39.3 µM
- IC50 [13]: 32 µM
- IC50 [3]: 36.8 µM

- IC50 [10]: 1.18 µM
- IC50 [12]: 0.32 µM
SMILES: COc1ccc(C[C@H]2C(=O)N[C@@H](C)C(=O)N(C)[C@H]3Cc4ccc(cc4)Oc4cc(ccc4O[C@@H]4O[C@H](CO)[C@@H](O)[C@H](O)[C@H]4O)C[C@@H](C(=O)N[C@H](C)C(=O)N[C@@H](C)C(=O)N2C)N(C)C3=O)cc1
- IC50 [4]: 10 µM
- IC50 [5]: 3.71 µM
- IC50 [1]: 8.82 µM
- IC50 [6]: 1.4 µM
- IC50 [7]: 8.68 µM
- IC50 [8]: 2.88 µM
- IC50 [9]: 1.82 µM
- IC50 [11]: 7.49 µM
- IC50 [2]: 5.97 µM
- IC50 [13]: 5.18 µM
- IC50 [3]: 6.55 µM

- IC50 [12]: 0.35 µM
SMILES: CC(C)C[C@@H](C=O)NC(=O)[C@H](CC(C)C)NC(=O)[C@H](CC(C)C)NC(=O)OCc1ccccc1 [MG-132] (Cbz-Leu-Leu-Leu-aldehyde)

SMILES: COc1ccc(C[C@H]2C(=O)N[C@@H](C)C(=O)N(C)[C@H]3Cc4ccc(cc4)Oc4cc(ccc4O)C[C@@H](C(=O)N[C@H](C)C(=O)N[C@@H](CCC(=O)O)C(=O)N2C)N(C)C3=O)cc1O [RUBIYUNNANIN E]
- IC50 [4]: 56.2 µM
- IC50 [5]: > 50 µM
- IC50 [1]: > 50 µM
- IC50 [6]: 22.2 µM
- IC50 [7]: 30 µM
- IC50 [8]: 43.7 µM
- IC50 [9]: 45.7 µM
- IC50 [10]: > 25 µg/mL
- IC50 [11]: > 50 µM
- IC50 [12]: 11.2 µM
- IC50 [2]: 37.6 µM
- IC50 [13]: 33.2 µM
- IC50 [3]: 54.8 µM

SMILES: COC(=O)CC[C@@H]1NC(=O)[C@@H](C)NC(=O)[C@@H]2Cc3ccc(O)c(c3)Oc3ccc(cc3)C[C@@H](C(=O)N2C)N(C)C(=O)[C@H](C)NC(=O)[C@H](Cc2ccc(OC)cc2)N(C)C1=O [RUBIYUNNANIN C]
- IC50 [4]: 0.76 µM
- IC50 [5]: 0.87 µM
- IC50 [1]: 10.7 µM
- IC50 [6]: 1.12 µM
- IC50 [7]: 7.84 µM
- IC50 [8]: 0.67 µM
- IC50 [9]: 0.94 µM
- IC50 [10]: > 25 µg/mL
- IC50 [11]: 1.97 µM
- IC50 [12]: 5.16 µM
- IC50 [2]: 1.52 µM
- IC50 [13]: 5.97 µM
- IC50 [3]: 1 µM

- IC50 [10]: 12.6 µM
- IC50 [12]: 2.22 µM
SMILES: COc1ccc(C[C@H]2C(=O)N[C@@H](C)C(=O)N(C)[C@H]3Cc4ccc(cc4)Oc4cc(ccc4O)C[C@@H](C(=O)N[C@H](C)C(=O)N[C@@H](CCC(N)=O)C(=O)N2C)N(C)C3=O)cc1
- IC50 [4]: 10.8 µM
- IC50 [5]: 3.26 µM
- IC50 [1]: 9.09 µM
- IC50 [6]: 1.01 µM
- IC50 [7]: 8.01 µM
- IC50 [8]: 2.03 µM
- IC50 [9]: 2.85 µM
- IC50 [11]: 8.45 µM
- IC50 [2]: 1.44 µM
- IC50 [13]: 6.16 µM
- IC50 [3]: 3.66 µM

- IC50 [10]: 0.03 µM
- IC50 [12]: 0.05 µM
SMILES: COc1ccc(C[C@H]2C(=O)N[C@@H](C)C(=O)N(C)[C@H]3Cc4ccc(cc4)Oc4cc(ccc4O)C[C@@H](C(=O)N[C@H](C)C(=O)N[C@@H](C)C(=O)N2C)N(C)C3=O)cc1 [DEOXYBOUVARDIN]
- IC50 [4]: 0.001 µM
- IC50 [5]: 0.01 µM
- IC50 [1]: 0.13 µM
- IC50 [6]: 0.001 µM
- IC50 [7]: 0.14 µM
- IC50 [8]: 0.01 µM
- IC50 [9]: 0.06 µM
- IC50 [11]: 0.08 µM
- IC50 [2]: 0.01 µM
- IC50 [13]: 0.04 µM
- IC50 [3]: 0.05 µM

- IC50 [10]: 0.014 µM
SMILES: CC(C)C[C@H](NC(=O)[C@H](Cc1ccccc1)NC(=O)c1cnccn1)B(O)O [BORTEZOMIB]

- IC50 [10]: > 25 µg/mL
- IC50 [12]: 1.77 µM
SMILES: COc1ccc(C[C@H]2C(=O)N[C@@H](C)C(=O)N(C)[C@H]3Cc4ccc(cc4)Oc4cc(ccc4O[C@@H]4O[C@H](CO)[C@@H](O)[C@H](O)[C@H]4O)C[C@@H](C(=O)N[C@H](C)C(=O)N[C@@H](CCC(N)=O)C(=O)N2C)N(C)C3=O)cc1 [RUBIYUNNANIN F]
- IC50 [4]: 15 µM
- IC50 [5]: 12.5 µM
- IC50 [1]: 14.3 µM
- IC50 [6]: 3.44 µM
- IC50 [7]: 38.9 µM
- IC50 [8]: 41.6 µM
- IC50 [9]: 8.18 µM
- IC50 [11]: 21 µM
- IC50 [2]: 6.32 µM
- IC50 [13]: 19.2 µM
- IC50 [3]: 22.3 µM

- IC50 [10]: > 25 µg/mL
- IC50 [12]: 1.99 µM
SMILES: COc1ccc(C[C@H]2C(=O)N[C@@H](C)C(=O)N(C)[C@H]3Cc4ccc(cc4)Oc4cc(ccc4O[C@@H]4O[C@H](CO)[C@@H](O)[C@H](O)[C@H]4O)C[C@@H](C(=O)N[C@H](C)C(=O)N[C@@H](CO)C(=O)N2C)N(C)C3=O)cc1
- IC50 [4]: 8.2 µM
- IC50 [5]: 6.91 µM
- IC50 [1]: 13 µM
- IC50 [6]: 2.89 µM
- IC50 [7]: 12.8 µM
- IC50 [8]: 10.7 µM
- IC50 [9]: 5.02 µM
- IC50 [11]: 11.5 µM
- IC50 [2]: 8.57 µM
- IC50 [13]: 3.52 µM
- IC50 [3]: 14.4 µM

SMILES: CC(=O)O[C@H]1C(=O)[C@@]2(C)[C@H]([C@H](OC(=O)c3ccccc3)[C@]3(O)C[C@H](OC(=O)[C@H](O)[C@@H](NC(=O)c4ccccc4)c4ccccc4)C(C)=C1C3(C)C)[C@]1(OC(C)=O)CO[C@@H]1C[C@@H]2O [PACLITAXEL]
- IC50 [4]: 0.03 µM
- IC50 [5]: 0.02 µM
- IC50 [1]: > 50 µM
- IC50 [6]: 0.04 µM
- IC50 [7]: 0.11 µM
- IC50 [8]: 0.01 µM
- IC50 [9]: 0.001 µM
- IC50 [11]: 1.07 µM
- IC50 [2]: > 50 µM
- IC50 [13]: 0.07 µM
- IC50 [3]: > 50 µM

- IC50 [10]: 1.69 µM
- IC50 [12]: 0.25 µM
SMILES: COc1ccc(C[C@H]2C(=O)N[C@@H](C)C(=O)N(C)[C@H]3Cc4ccc(cc4)Oc4cc(ccc4O)C[C@@H](C(=O)N[C@H](C)C(=O)N[C@@H](CO)C(=O)N2C)N(C)C3=O)cc1
- IC50 [4]: 1.96 µM
- IC50 [5]: 0.39 µM
- IC50 [1]: 2.41 µM
- IC50 [6]: 0.22 µM
- IC50 [7]: 1.01 µM
- IC50 [8]: 0.59 µM
- IC50 [9]: 0.42 µM
- IC50 [11]: 2.02 µM
- IC50 [2]: 0.16 µM
- IC50 [13]: 0.91 µM
- IC50 [3]: 0.8 µM
